Measured values reported in ChEMBL document CHEMBL1150929, “Synthesis and cytotoxic activity of pyranocoumarins of the seselin and xanthyletin series” (J Nat Prod, 1998).
pIC50: −log10 of the molar value. Activity calls are given as the source filed them. No cut-off for these calls is given here.

Experiments:
L1210 [1] = test: Cytotoxicity against mouse L1210 cells after 48 hrs by […] assay; format: functional, cell-based; settings: L1210, 48 h
Outline: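 L1210 cells grown in RPMI 1640 plus 10% fetal calf serum, 2 mM L-glutamine, penicillin/streptomycin, 10 mM HEPES (pH 7.4); exposed 48 h to nine serial drug dilutions in triplicate; microculture tetrazolium read-out; IC50 = concentration halving optical density versus untreated controls; mean of 2 independent experiments.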

L1210 [2] = test: Cell cycle arrest in mouse L1210 cells by accumulation at G1 phase after 21 hrs by flow cytometry; format: functional, cell-based

Structure (SMILES)	pIC50 (L1210 [1])	Activity (L1210 [2])
CC1(C)CC(OC(=O)c2ccccc2)c2cc3ccc(=O)oc3cc2O1 (racemic)	4.05	–
CC1(C)Oc2ccc3ccc(=O)oc3c2[C@H](O)[C@H]1Br (racemic)	< 4.00	–
CC1(C)CC(OC(=O)NCCCl)c2c(ccc3ccc(=O)oc23)O1 (racemic)	4.17	–
CC1(C)Oc2cc3oc(=O)ccc3cc2[C@@H](OC(=O)c2ccccc2)[C@@H]1Br (racemic)	4.44	–
CC1(C)CC(OC(=O)c2ccccc2)c2c(ccc3ccc(=O)oc23)O1 (racemic)	4.51	–
CC(=O)O[C@H]1c2c(ccc3ccc(=O)oc23)OC(C)(C)[C@@H]1Br (racemic)	4.22	–
CC1(C)Oc2ccc3ccc(=O)oc3c2[C@H](OC(=O)c2ccccc2)[C@H]1Br (racemic)	4.99	–
CC(=O)O[C@@H]1c2cc3ccc(=O)oc3cc2OC(C)(C)[C@H]1Br (racemic)	< 4.00	–
CC(=O)OC1CC(C)(C)Oc2ccc3ccc(=O)oc3c21 (racemic)	4.61	–
CC(=O)O[C@@H]1c2cc3ccc(=O)oc3cc2OC(C)(C)[C@@H]1OC(C)=O (racemic)	< 4.00	–
CC1(C)Oc2cc3oc(=O)ccc3cc2[C@@H](O)[C@H]1O (racemic)	< 4.00	–
CC1(C)Oc2ccc3ccc(=O)oc3c2[C@H](O)[C@@H]1O (racemic)	< 4.00	–
CC1(C)Oc2cc3oc(=O)ccc3cc2[C@@H](O)[C@@H]1Br (racemic)	< 4.00	–
CC(=O)O[C@H]1c2c(ccc3ccc(=O)oc23)OC(C)(C)[C@H]1OC(C)=O (racemic)	< 4.00	–
CC1(C)CC(O)c2cc3ccc(=O)oc3cc2O1 (racemic)	5.19	inactive
CC1(C)CC(O)c2c(ccc3ccc(=O)oc23)O1 (racemic)	6.05	inactive
CC(=O)OC1CC(C)(C)Oc2cc3oc(=O)ccc3cc21 (racemic)	5.30	inactive
